ChEMBL document CHEMBL4715799, “An N,N-Bis(benzimidazolylpicolinoyl)piperazine (BT-11): A Novel Lanthionine Synthetase C-Like 2-Based Therapeutic for Inflammatory Bowel Disease” (J Med Chem, 2016)
The source made the active and inactive calls. The calls are words filed in the database; no cut-off is given here.

Assays:
Mus musculus [1] = assay: Antiinflammatory activity in C57BL/6J mouse model of DSS-induced colitis assessed as reduction of TNF-alpha positive cells at 8 mg/kg, po administered as single dose via gavage measured 7 days post DSS challenge by immunostaining based flow cytometric analysis; format: functional, organism-based
Mus musculus [2] = assay: Antiinflammatory activity in C57BL/6J mouse model of DSS-induced colitis assessed as improvement in disease activity at 8 mg/kg, po administered as […] via gavage measured 7 days post DSS challenge; format: functional, organism-based
Method in brief: (§1)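 Colitis induced in C57BL/6J or LANCL2−/− mice with DSS in drinking water. Compound given at 8 mg/kg/d by daily orogastric gavage from day 0 of the DSS challenge. Assessed at day 7 by disease activity index and by histopathology of colon: formalin-fixed, paraffin 5 μm sections, H&E, scored for leukocytic infiltration, epithelial erosion, mucosal thickening.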

Mus musculus [3] = assay: Antiinflammatory activity in LANCL2-/- C57BL/6J mouse model of DSS-induced colitis assessed as upregulation of IL-10 secretion at 8 mg/kg, po administered as single dose via gavage measured 7 days post DSS challenge by immunostaining based flow cytometric analysis; format: functional, organism-based
Mus musculus [4] = assay: Antiinflammatory activity in LANCL2-/- C57BL/6J mouse model of DSS-induced colitis assessed as reduction of MCP1 positive cells at 8 mg/kg, po […] via gavage measured 7 days post DSS challenge by immunostaining based flow cytometric analysis; format: functional, organism-based
Method in brief: (§2)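 DSS colitis in WT or LANCL2−/− mice; 8 mg/kg/d by daily gavage from day 0, analysed at day 7. Colonic cells (4−6 × 10^5) surface-stained 20 min with fluorochrome-conjugated antibodies, then fixed, permeabilized, Fc-blocked and stained intracellularly. Stored fixed at 4 °C in the dark. Flow cytometry with live-cell then single-cell gating.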

[5] = Apparent volume of distribution in rat at 80 mg/kg, po by LC-MS/MS analysis; format: ADME, organism-based; conditions: in vivo
Method in brief: (§3)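 Healthy rats given a single 80 mg/kg oral dose; plasma sampled over 0.5−48 h for pharmacokinetic parameters.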

Mus musculus [6] = assay: Antiinflammatory activity in LANCL2-/- C57BL/6J mouse model of DSS-induced colitis assessed as reduction of TNF-alpha positive cells at 8 mg/kg, po administered as single dose via gavage measured 7 days post DSS challenge by immunostaining based flow cytometric analysis; format: functional, organism-based
[7] = Cmax in rat at 500 mg/kg, po by LC-MS/MS analysis by LC-MS/MS analysis; format: ADME, organism-based; set-up: route oral, dose 500 mg/kg; conditions: in vivo
[8] = Half-life in rat at 80 mg/kg, po by LC-MS/MS analysis; conditions: in vivo
[9] = Elimination rate constant in rat at 80 mg/kg, po; format: ADME, organism-based; conditions: in vivo; method in brief: as §3
[10] = Tmax in rat plasma at 80 mg/kg, po by LC-MS/MS analysis; format: ADME, organism-based; method in brief: as §3
Mus musculus [11] = species on record: Mus musculus; assay: Antiinflammatory activity in C57BL/6J mouse model of DSS-induced colitis assessed as decrease in TNF-alpha gene expression at […] measured 7 days post DSS challenge by qRT-PCR analysis; format: functional, organism-based
Mus musculus [12] = assay: Antiinflammatory activity in C57BL/6J mouse model of DSS-induced colitis assessed as upregulation of IL-10 secretion at 8 mg/kg, po administered as […] via gavage measured 7 days post DSS challenge by immunostaining based flow cytometric analysis; format: functional, organism-based; method in brief: as §2
[13] = target: T1, LanC-like protein 2 (Mus musculus) (UniProt Q9JJK2); assay: Activation of wild-type LANCL2 in C57BL/6J mouse splenocytes assessed as increase in intracellular cAMP production incubated for 20 hrs followed by compound redosing for 10 mins measured by EIA; format: cell-based; conditions: Splenocyte, filed as activator, dose 1.25-10 µM, time 1210.0 min
T1 sequence (whole entry): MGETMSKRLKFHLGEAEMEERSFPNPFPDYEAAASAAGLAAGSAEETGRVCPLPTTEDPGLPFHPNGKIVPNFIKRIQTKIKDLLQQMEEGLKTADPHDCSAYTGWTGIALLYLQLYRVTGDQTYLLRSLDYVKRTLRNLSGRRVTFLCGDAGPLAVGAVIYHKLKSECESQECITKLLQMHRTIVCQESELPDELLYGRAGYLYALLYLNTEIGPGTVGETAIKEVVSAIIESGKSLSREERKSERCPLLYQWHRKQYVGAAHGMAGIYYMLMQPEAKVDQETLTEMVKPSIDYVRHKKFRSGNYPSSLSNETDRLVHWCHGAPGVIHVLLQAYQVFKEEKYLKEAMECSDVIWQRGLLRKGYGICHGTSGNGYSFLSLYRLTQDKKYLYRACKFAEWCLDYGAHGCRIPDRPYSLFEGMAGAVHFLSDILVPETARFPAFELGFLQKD
Method in brief: (§4)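 Splenocytes from male WT or LANCL2−/− C57BL/6J mice over 8 weeks, stimulated on plates precoated with anti-CD28 (1 μg/mL) and anti-CD3 (5 μg/mL). Compound in cRPMI at 0, 1.25, 2.5, 5, 10 μM, four replicates, plus unstimulated controls. After 20 h, a second 10 min treatment at the same concentrations. Cells washed, lysed in 0.1 M HCl, intracellular cAMP read by direct EIA.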

Mus musculus [14] = assay: Antiinflammatory activity in LANCL2-/- C57BL/6J mouse model of DSS-induced colitis assessed as reduction of MHCII+ CD11c+ […] at 8 mg/kg, po […] via gavage measured 7 days post DSS challenge by immunostaining based flow cytometric analysis; format: functional, organism-based; method in brief: as §2
Mus musculus [15] = assay: Antiinflammatory activity in C57BL/6J mouse model of DSS-induced colitis assessed as upregulation of colonic LANCL2 mRNA expression at 8 mg/kg, po administered as single dose via gavage measured after 3 days by qRT-PCR analysis; format: functional, organism-based; conditions: time 3.0 day
Method in brief: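 DSS colitis mice given 8 mg/kg/d orally versus vehicle; colon sampled on day 3 after treatment. Colonic LANCL2 mRNA measured by SYBR green real-time qPCR from 1 μg total RNA, quantified against amplicon standard curves.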

Mus musculus [16] = assay: Antiinflammatory activity in LANCL2-/- C57BL/6J mouse model of DSS-induced colitis at 8 mg/kg, po administered as single dose via gavage measured 7 days DSS challenge; format: functional, organism-based
Mus musculus [17] = assay: Antiinflammatory activity in C57BL/6J mouse model of DSS-induced colitis assessed as upregulation of colonic LANCL2 mRNA expression at 8 mg/kg, po administered as single dose via gavage measured 3 days post DSS challenge by qRT-PCR analysis
Splenocyte = assay: Induction of intracellular cAMP production in LANCL2-/- C57BL/6J mouse splenocytes at 1.25 to 10 uM incubated for 20 hrs followed by redosing for 10 mins measured by EIA; format: functional, tissue-based; conditions: dose 1.25-10 µM, time 1210.0 min; method in brief: as §4
Mus musculus [18] = assay: Antiinflammatory activity in C57BL/6J mouse model of DSS-induced colitis assessed as reduction of MCP1 positive cells at 8 mg/kg, po administered as single dose via gavage measured 7 days post DSS challenge by immunostaining based flow cytometric analysis; format: functional, organism-based
[19] = Drug concentration in rat colon at 80 mg/kg, po by LC-MS/MS analysis; format: ADME, organism-based; conditions: in vivo
[20] = Tmax in rat at 500 mg/kg, po by LC-MS/MS analysis; format: ADME, organism-based; conditions: in vivo
Mus musculus [21] = assay: Antiinflammatory activity in LANCL2-/- C57BL/6J mouse model of DSS-induced colitis assessed as reduction in leukocyte infiltration of gut mucosa at 8 mg/kg, po administered […] via gavage measured 7 days post DSS challenge by H and E staining based histopathological analysis; format: functional, organism-based; method in brief: as §1
Mus musculus [22] = assay: Antiinflammatory activity in C57BL/6J mouse model of DSS-induced colitis assessed as increase in IL-10 gene expression at 8 mg/kg, po administered as single dose via gavage measured 7 days post DSS challenge by qRT-PCR analysis; format: functional, organism-based
Mus musculus [23] = assay: Antiinflammatory activity in C57BL/6J mouse model of DSS-induced colitis assessed as reduction in colonic lesion at 8 mg/kg, po administered as single dose via gavage measured 7 days post DSS challenge; format: functional, organism-based
[24] = Cmax in rat plasma at 80 mg/kg, po measured at 1 hr by LC-MS/MS analysis; format: ADME, organism-based; set-up: route oral, dose 80 mg/kg, time 1 hrs; method in brief: as §3
Mus musculus [25] = assay: Antiinflammatory activity in C57BL/6J mouse model of DSS-induced colitis assessed as reduction of MHCII+ CD11c+ […] at 8 mg/kg, po administered as single dose via gavage measured 7 days post DSS challenge by immunostaining based flow cytometric analysis; format: functional, organism-based

- Vz [5]: 3.38 L/kg
- Cmax [7]: 17 ng/mL
- half-life [8]: 3.1 h
- Kel [9]: 0.225 h⁻¹
- Tmax [10]: 1 h
- Activity [13]: Dose-dependent effect
- Drug uptake [19]: Active
- Tmax [20]: 4 h
- Cmax [24]: 28 ng/mL
Compound: O=C(c1cccc(-c2nc3ccccc3[nH]2)n1)N1CCN(C(=O)c2cccc(-c3nc4ccccc4[nH]3)n2)CC1 [OMILANCOR]
- Activity (Mus musculus [1]): Active
- Activity (Mus musculus [2]): Active
- Activity (Mus musculus [3]): inactive
- Activity (Mus musculus [4]): inactive
- Activity (Mus musculus [6]): inactive
- Activity (Mus musculus [11]): Active
- Activity (Mus musculus [12]): Active
- Activity (Mus musculus [14]): inactive
- Activity (Mus musculus [15]): Active
- Activity (Mus musculus [16]): inactive
- Activity (Mus musculus [17]): Active
- Activity (Splenocyte): inactive
- Activity (Mus musculus [18]): Active
- Activity (Mus musculus [21]): inactive
- Activity (Mus musculus [22]): Active
- Activity (Mus musculus [23]): Active
- Activity (Mus musculus [25]): Active
